Compound activity (PubChem BioAssay)
Rows were chosen to be rich in hits. Some 4.9% of all compounds tested hit in one or more screens of this group.
STAT1 inh = STAT1 signaling inhibitors, primary screen, cell-based, HTS, luciferase reporter; AID 920, 2007; NIH 3T3 STAT1-luciferase reporter, IFN-gamma, luminescence; inhibition, % at 5.5 µM; 200,000 compounds, 0.35% hits;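 active = inhibition above a set limit, the mean inhibition across all tested compounds plus 3 SD, cut at about 34% in these data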;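 also: 0% = IFN-gamma with DMSO and 100% = IFN-gamma with 300 µM nifuroxazide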
STAT3 blocker = IL-6 driven STAT3 reporter inhibitors, primary screen, U3A cells, luciferase, luminescence, MLSCN library; 190,000 compounds, 0.89% hits; IL-6 STAT3-luciferase reporter; host cell line lacks STAT1; inhibition, % at 5.5 µM;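 active = inhibition above the mean inhibition across all screened compounds plus 3 SD, cut at about 44% in these data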;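 also: 0% = DMSO only wells and 100% = 100 µM nifuroxazide control wells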
STAT1 act = STAT1 signaling activators, primary screen, cell-based, HTS, luciferase reporter; activation (% of control), % at 5.5 µM; AID 932, 2007; 200,000 compounds, 2.6% hits; NIH 3T3 STAT1-luciferase reporter, IFN-gamma, luminescence; 100% = IFN-gamma alone, no compound;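 active = activation above the screen-wide mean activation plus 3 SD, cut at about 130% in these data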;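 also: raw ratio to IFN-gamma control signal so 100% means no change and 0% no light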
NF-kB expr up = activators of NF-kB expression in neurons, primary screen, cell-based, HTS; human neuronal cells, NF-kB reporter expression; stronger effect = higher value; fold change at 12.5 µM; 190,000 compounds, 1.6% hits; in the data active = fold change above about 3.3
APP 5'UTR act = activators of APP 5'UTR luciferase reporter, primary screen, SH-SY5Y cells; 190,000 compounds, 1% hits; SH-SY5Y APP 5'UTR luciferase reporter, luminescence; zero percent = DMSO vehicle wells; activation, % at 2 µM;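 active = activation above a set limit, based on mean plus 3 SD of controls, cut at about 140% in these data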
STAT3 activator = IL-6 driven STAT3 reporter potentiators, primary screen, U3A cells, luciferase, luminescence, MLSCN library | IL-6 STAT3-luciferase reporter; 100% = signal with IL-6 EC80 alone | activation (% of control), % at 5.6 µM | 190,000 compounds, 0.91% hits | AID 871, 2007;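 active = activation above the screen-wide mean of compound activation plus 3 SD, cut at about 130% in these data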;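 also: 0% = background luminescence of wells with medium and substrate only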
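Detection: reporter luminescence signal / Assay system: STAT1-lacking human U3A cells, STAT3 luciferase reporter / Incubation: compound pre-incubation 1 h before IL-6, then 6 h stimulation at 37 °C / Control set: IL-6-only high control / Read-out: % activation relative to IL-6 control / Probe or stimulus: Interleukin-6, 33 ng/mL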
The depositor's hits bear a star; nt = no result shown.

SMILES	STAT1 inh	STAT3 blocker	STAT1 act	NF-kB expr up	APP 5'UTR act	STAT3 activator
CCOCCCNc1ncnc2c1[nH]c1ccccc12	30	27	72	0.67	7	80
Cc1ccc(NC(=O)CN(C)C(=O)COc2cccc3cccnc23)cc1	-1	-9	100	1.2	-4	108
Sc1oc(-c2ccccc2)cc1C=Nc1ccccc1	-37	-10	134*	3	30	109
CCCCNC(=O)Nc1nnc(-c2ccc(OCC)cc2)o1	6	9	95	1.2	0	96
CC[C@H](C)/C=C(C)/C=C/C1=CC2=CC(=O)[C@]3(C)OC(=O)[C@@H](C(C)=O)[C@@H]3C2=CO1	4	nt	95	3.8*	-3	nt
CCOc1ccc(N/C=C\C(=O)c2ccc3c(c2)OCO3)cc1	-34	13	131*	2.3	-8	90
Cc1ccn2cc(-c3ccc(NS(=O)(=O)c4ccccc4)cc3)nc2c1	-34	13	130*	1.2	7	91
CCOC(=O)c1[nH]c2c(c1C)C(=O)CC(c1ccco1)C2 (configuration not stated)	-1	-22	102	6.4*	-96	118
Cc1cc(N2CCN(C)CC2)nc2ccc(NC(=S)N3CCN(c4ccc(Cl)cc4)CC3)cc12	-1	11	100	1	15	92
COc1ccc2c(c1)CCc1c(C(=O)NCc3ccco3)noc1-2	-34	4	129*	2.8	60	101
Cc1ccc(C2NC(=O)NC3=C2CCc2ccccc23)cc1 (configuration not stated)	13	-34	89	0.76	79	134*
C/C(=N\NC(=O)c1cccc(S(=O)(=O)Nc2cccc(Cl)c2)c1)c1cccs1	-6	0	105	1.2	2	105
S=C(NCCC1=CCCCC1)NCc1ccco1	11	12	88	1.3	27	94
O=c1c2ccccc2nnn1CSc1ccc2c(c1)OCCO2	-52	2	146*	4.2*	113	105
COc1ccc(C(C)=O)cc1CSc1nc2ccccc2o1	3	15	97	1.9	18	90
Cc1ccnc(NC(=O)c2cccc(NS(=O)(=O)c3ccccc3C)c2)c1	-5	14	105	1.1	6	94
N#C/C(=C/c1cccs1)c1nc2ccccc2[nH]1	-50	-7	145*	1.6	69	108
N/C(=N\OC(=O)c1cccnc1)c1ccccc1Cl	-36	19	131*	1.6	12	90
CCOCCCNC(C(=O)Nc1ccc(OC)c(Cl)c1)c1ccccc1 (configuration not stated)	-1	-8	100	1	169*	108
CCOC(=O)C(C)N1C(=O)S/C(=C/c2cc(C)n(-c3ccncc3)c2C)C1=O (configuration not stated)	6	11	93	0.97	8	93
CN(C(=O)Nc1ccc(Cl)cc1Cl)C1CCCC1	-41	14	135*	2	42	93
O=[N+]([O-])c1ccc2c(c1)ncn2-c1ccccc1	-25	20	122	1.2	5	87
O=C1C(Nc2ccc(O)cc2)=C/C(=N/S(=O)(=O)c2cccs2)c2ccccc21	90*	86*	15	0.14	-54	26
O=C(Nc1cccc(S(=O)(=O)N2CCCCC2)c1)Nc1ccc(Cl)cc1Cl	5	4	95	0.48	2	100
Nc1nc(-c2ccccn2)nc(N)c1Cc1ccc(Cl)cc1Cl	-9	-16	108	0.64	-21	115
SMILES	STAT1 inh	STAT3 blocker	STAT1 act	NF-kB expr up	APP 5'UTR act	STAT3 activator
O=c1c(Cl)c(N2CCN(c3ccc(F)cc3)CC2)cnn1-c1nc2ccccc2s1	-45	0	140*	1.5	91	103
CC(=O)c1ccc(Nc2nc(=O)c3cccnc3s2)cc1	-35	11	136*	3.9*	-4	91
O=C(Nc1cccc([N+](=O)[O-])c1)c1ccc2c(c1)OCCO2	-44	-8	139*	2.4	91	104
CC(C)COc1ccc(C(=O)Nc2ccc([N+](=O)[O-])cc2)cc1	-18	23	115	1.2	16	86
O=C(CSc1nc2ccccc2o1)Nc1nc2ccc(Br)cc2s1	-4	14	103	1	4	93
CCOc1ccc(C(=O)Nc2cc(C)ccn2)cc1	75*	93*	30	3.7*	186*	24
Nc1ccc(-c2nc3ccc(-c4nc5ccccc5o4)cc3[nH]2)cc1	-23	21	121	1.3	41	85
COc1ccc(OC)c(NC(=O)c2nc3ccccc3s2)c1	-26	-10	121	0.9	39	109
N/C(=N\OC(=O)COc1ccc(Br)cc1)c1ccncc1	-2	2	102	1.4	41	100
CCOC(=O)C1CCCN(c2cc(=O)n(C3CCCCC3)c(=O)[nH]2)C1 (configuration not stated)	-1	1	99	1.4	13	100
O=C(Nc1ccc(N2CCCC2)c(Cl)c1)c1ccco1	-47	35	143*	8.3*	286*	75
CC1=NN(c2nc(-c3ccccc3)cs2)C(=O)C1N=Nc1ccccc1 (configuration not stated)	-15	25	113	0.98	12	87
CC(=O)NC(=O)c1ccc(-c2ccc(Cl)cc2)o1	-11	22	110	1.4	7	84
Cn1c(SCc2ccccc2)nnc1-c1cccs1	-19	10	117	2.1	45	99
O=C(c1cc2cc(Br)ccc2o1)N1CCCCC1	-40	19	134*	2.6	68	90
c1ccc(-c2ccc(-c3nc(-c4ccncc4)no3)cc2)cc1	-37	12	136*	6.8*	177*	94
Cc1cc(SCn2nnc3ccccc3c2=O)nc2ccccc12	-6	-1	105	1.9	-2	102
CCNc1nc(N)c(C(=O)c2ccc(Cl)s2)s1	-49	15	144*	3.7*	58	90
O=C(C[n+]1cccc(CNC(=O)c2ccc(OC(F)F)cc2)c1)Nc1cccc(C(F)(F)F)c1	-1	-6	100	1.3	6	105
O=C(Nc1ccc(Cl)c(Cl)c1)c1cccc(S(=O)(=O)NCc2cccnc2)c1	2	4	98	0.72	-7	92
